# Source: ChEMBL document CHEMBL1629494, “New amino acid esters of salicylanilides active against MDR-TB and other microbes” (Eur J Med Chem, 2010)
# Assays:
# Escherichia coli [1] = experiment: Antibacterial activity against Escherichia coli CCM 4517 after 24 hrs by broth microdilution method; assay type: functional; conditions: CCM 4517, 24 h
# Procedure, shortened: (§1)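 Broth microdilution following […], with twofold compound dilutions in Mueller-Hinton bouillon. Incubated 24 and 48 h at 35 °C in the dark in a humid atmosphere. MIC (IC80) was taken as ≥80% growth reduction versus control, read visually and photometrically.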
# Mycobacterium kansasii [2] = experiment: Antimycobacterial activity against Mycobacterium kansasii; assay type: functional
# [3] = test system: Trichophyton mentagrophytes; experiment: Antifungal activity against Trichophyton mentagrophytes after 48 hrs by broth microdilution method; assay type: functional
# [4] = Lipophilicity, log P of the compound; assay type: physicochemical; conditions: octanol/water
# Mycobacterium avium [5] = experiment: Antimycobacterial activity against multidrug-resistant Mycobacterium avium 330/88 after 21 days by micromethod; assay type: functional; conditions: 330/88, 504 h
# Procedure, shortened: (§2)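 Micromethod in Sula semisynthetic medium, with compounds added as DMSO solutions at 1000, 500, 250, 125, 62, 32, 16, 8, 4, 2, 1, 0.5, 0.25. Inoculum dilutions: H37Rv 10^-3; M. avium 330/88 10^-5; M. kansasii 235/80 10^-4; M. kansasii 6509/96 10^-5. Incubated at 37 °C, read at 14 and 21 days, and at 7 days for M. kansasii. MIC was the lowest concentration inhibiting growth.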
# Enterococcus sp. [6] = experiment: Antibacterial activity against Enterococcus sp. J14365/08 after 24 hrs by broth microdilution method; assay type: functional; conditions: J14365/08, 24 h; procedure, shortened: as §1
# Escherichia coli [7] = experiment: Antibacterial activity against Escherichia coli CCM 4517 after 48 hrs by broth microdilution method; assay type: functional; conditions: CCM 4517, 48 h; procedure, shortened: as §1
# [8] = Selectivity index, ratio of IC50 for human PBMC to MIC for Mycobacterium tuberculosis H37Rv 331/88 after 14 days; assay type: functional
# Procedure, shortened: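 SI = PBMC IC50 (MTT cytotoxicity) divided by the MIC against the named M. tuberculosis strain. MIC taken after 14 days of incubation at 37 °C by the micromethod.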
# Pichia kudriavzevii [9] = experiment: Antifungal activity against Candida krusei E28 after 48 hrs by broth microdilution method; assay type: functional; conditions: E28, 48 h
# Mycobacterium avium [10] = experiment: Antimycobacterial activity against Mycobacterium avium; assay type: functional
# Mycobacterium kansasii [11] = experiment: Antimycobacterial activity against Mycobacterium kansasii 235/80 after 14 days by micromethod; assay type: functional; conditions: 235/80, 336 h; procedure, shortened: as §2
# Nakaseomyces glabratus [12] = experiment: Antifungal activity against Candida glabrata 20/I after 48 hrs by broth microdilution method; assay type: functional
# Pichia kudriavzevii [13] = experiment: Antifungal activity against Candida krusei E28 after 24 hrs by broth microdilution method; assay type: functional; conditions: E28, 24 h
# Staphylococcus aureus [14] = experiment: Antibacterial activity against Staphylococcus aureus CCM 4516/08 after 24 hrs by broth microdilution method; assay type: functional; conditions: CCM 4516/08, 24 h; procedure, shortened: as §1
# Mycobacterium kansasii [15] = experiment: Antimycobacterial activity against Mycobacterium kansasii 6509/96 after 7 days by micromethod; assay type: functional; conditions: 6509/96, 168 h; procedure, shortened: as §2
# Aspergillus fumigatus [16] = experiment: Antifungal activity against Aspergillus fumigatus 231 after 24 hrs by broth microdilution method; assay type: functional; conditions: Aspergillus fumigatus, 231, 24 h
# Lichtheimia corymbifera [17] = experiment: Antifungal activity against Absidia corymbifera 272 after 24 hrs by broth microdilution method; assay type: functional; conditions: Lichtheimia corymbifera, 272, 24 h
# [18] = test system: Mycobacterium tuberculosis; experiment: Antimycobacterial activity against Mycobacterium tuberculosis H37Rv 331/88 after 14 days by micromethod; assay type: functional; conditions: H37Rv 331/88, 336 h; procedure, shortened: as §2
# Candida tropicalis [19] = experiment: Antifungal activity against Candida tropicalis 156 after 24 hrs by broth microdilution method; assay type: functional; conditions: Candida tropicalis, 156, 24 h
# Mycobacterium kansasii [20] = experiment: Antimycobacterial activity against Mycobacterium kansasii 6509/96 after 14 days by micromethod; assay type: functional; conditions: 6509/96, 336 h; procedure, shortened: as §2
# [21] = test system: Mycobacterium tuberculosis; experiment: Antimycobacterial activity against Mycobacterium tuberculosis H37Rv 331/88 after 21 days by micromethod; assay type: functional; conditions: H37Rv 331/88, 504 h; procedure, shortened: as §2
# Mycobacterium avium [22] = experiment: Antimycobacterial activity against multidrug-resistant Mycobacterium avium 330/88 after 14 days by micromethod; assay type: functional; conditions: 330/88, 336 h; procedure, shortened: as §2
# Trichosporon beigelii [23] = experiment: Antifungal activity against Trichosporon beigelii 1188 after 48 hrs by broth microdilution method; assay type: functional; conditions: Trichosporon beigelii, 1188, 48 h
# [24] = test system: Staphylococcus epidermidis; experiment: Antibacterial activity against Staphylococcus epidermidis H6966/08 after 48 hrs by broth microdilution method; assay type: functional; conditions: H6966/08, 48 h; procedure, shortened: as §1
# PBMC = experiment: Cytotoxicity against human PBMC after 24 hrs by MTT assay; assay type: cell-based
# Procedure, shortened: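 Human peripheral blood mononuclear cells in RPMI-1640 with 10% fetal calf serum, 2 mM L-glutamine and gentamicin, 37 °C, 5% CO2. Seeded at 1.5–2.0 × 10⁵ cells/well. After 24 h, treated overnight in serum-free medium. Viability by MTT (2 mg/mL, 4 h); formazan dissolved in DMSO; OD540 minus OD620. Cytotoxicity % = [1 − OD treated/OD control] × 100; IC50 from dose-response curves. Four parallels, two independent experiments.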
# Staphylococcus aureus [25] = experiment: Antibacterial activity against methicillin-resistant Staphylococcus aureus H5996/08 after 24 hrs by broth microdilution method; assay type: functional; conditions: H5996/08, 24 h; procedure, shortened: as §1
# Enterococcus sp. [26] = experiment: Antibacterial activity against Enterococcus sp. J14365/08 after 48 hrs by broth microdilution method; assay type: functional; conditions: J14365/08, 48 h; procedure, shortened: as §1
# Mycobacterium kansasii [27] = experiment: Antimycobacterial activity against Mycobacterium kansasii 6509/96 after 21 days by micromethod; assay type: functional; conditions: 6509/96, 504 h; procedure, shortened: as §2
# Klebsiella pneumoniae [28] = experiment: Antibacterial activity against Klebsiella pneumoniae D11750/08 after 48 hrs by broth microdilution method; assay type: functional; conditions: D11750/08, 48 h; procedure, shortened: as §1
# [29] = test system: Staphylococcus epidermidis; experiment: Antibacterial activity against Staphylococcus epidermidis H6966/08 after 24 hrs by broth microdilution method; assay type: functional; conditions: H6966/08, 24 h; procedure, shortened: as §1
# Mycobacterium kansasii [30] = experiment: Antimycobacterial activity against Mycobacterium kansasii 235/80 after 7 days by micromethod; assay type: functional; conditions: 235/80, 168 h; procedure, shortened: as §2
# [31] = test system: Trichophyton mentagrophytes; experiment: Antifungal activity against Trichophyton mentagrophytes after 24 hrs by broth microdilution method; assay type: functional
# [32] = test system: Mycobacterium tuberculosis; experiment: Antimycobacterial activity against drug-sensitive Mycobacterium tuberculosis; assay type: functional
# Aspergillus fumigatus [33] = experiment: Antifungal activity against Aspergillus fumigatus 231 after 48 hrs by broth microdilution method; assay type: functional; conditions: Aspergillus fumigatus, 231, 48 h
# Candida albicans [34] = experiment: Antifungal activity against Candida albicans ATCC 44859 after 48 hrs by broth microdilution method; assay type: functional; conditions: ATCC 44859, 48 h
# Trichosporon beigelii [35] = experiment: Antifungal activity against Trichosporon beigelii 1188 after 24 hrs by broth microdilution method; assay type: functional; conditions: Trichosporon beigelii, 1188, 24 h
# Candida albicans [36] = experiment: Antifungal activity against Candida albicans ATCC 44859 after 24 hrs by broth microdilution method; assay type: functional; conditions: ATCC 44859, 24 h
# Lichtheimia corymbifera [37] = experiment: Antifungal activity against Absidia corymbifera 272 after 48 hrs by broth microdilution method; assay type: functional; conditions: Lichtheimia corymbifera, 272, 48 h
# Candida tropicalis [38] = experiment: Antifungal activity against Candida tropicalis 156 after 48 hrs by broth microdilution method; assay type: functional; conditions: Candida tropicalis, 156, 48 h
# Staphylococcus aureus [39] = experiment: Antibacterial activity against Staphylococcus aureus CCM 4516/08 after 48 hrs by broth microdilution method; assay type: functional; conditions: CCM 4516/08, 48 h; procedure, shortened: as §1
# Staphylococcus aureus [40] = experiment: Antibacterial activity against methicillin-resistant Staphylococcus aureus H5996/08 after 48 hrs by broth microdilution method; assay type: functional; conditions: H5996/08, 48 h; procedure, shortened: as §1
# Klebsiella pneumoniae [41] = experiment: Antibacterial activity against Klebsiella pneumoniae D11750/08 after 24 hrs by broth microdilution method; assay type: functional; conditions: D11750/08, 24 h; procedure, shortened: as §1
# Nakaseomyces glabratus [42] = experiment: Antifungal activity against Candida glabrata 20/I after 24 hrs by broth microdilution method; assay type: functional
# Mycobacterium kansasii [43] = experiment: Antimycobacterial activity against Mycobacterium kansasii 235/80 after 21 days by micromethod; assay type: functional; conditions: 235/80, 504 h; procedure, shortened: as §2
smiles,measurement,setting,value
CC(=O)N[C@@H](Cc1ccccc1)C(=O)Oc1ccc(Cl)cc1C(=O)Nc1ccc(C(F)(F)F)cc1,MIC,Escherichia coli [1],> 125 µM
same,MIC,Mycobacterium kansasii [2],1 µM
same,MIC,[3],> 125 µM
same,logP,[4],4.92
same,MIC,Mycobacterium avium [5],4 µM
same,MIC,Enterococcus sp. [6],31.2 µM
same,MIC,Escherichia coli [7],> 125 µM
same,Selectivity Index,[8],48.8
same,MIC,Pichia kudriavzevii [9],> 125 µM
same,MIC,Mycobacterium avium [10],1 µM
same,MIC,Mycobacterium kansasii [11],1 µM
same,MIC,Nakaseomyces glabratus [12],> 125 µM
same,MIC,Pichia kudriavzevii [13],125 µM
same,MIC,Staphylococcus aureus [14],0.98 µM
same,MIC,Mycobacterium kansasii [15],1 µM
same,MIC,Aspergillus fumigatus [16],125 µM
same,MIC,Lichtheimia corymbifera [17],> 125 µM
same,MIC,[18],0.25 µM
same,MIC,Candida tropicalis [19],> 125 µM
same,MIC,Mycobacterium kansasii [20],2 µM
same,MIC,[21],0.5 µM
same,MIC,Mycobacterium avium [22],4 µM
same,MIC,Trichosporon beigelii [23],> 125 µM
same,MIC,[24],3.9 µM
same,IC50,PBMC,12.2 µM
same,MIC,Staphylococcus aureus [25],0.98 µM
same,MIC,Enterococcus sp. [26],> 125 µM
same,MIC,Mycobacterium kansasii [27],2 µM
same,MIC,Klebsiella pneumoniae [28],> 125 µM
same,MIC,[29],0.98 µM
same,MIC,Mycobacterium kansasii [30],0.5 µM
same,MIC,[31],62.5 µM
same,MIC,[32],1 µM
same,MIC,Aspergillus fumigatus [33],> 125 µM
same,MIC,Candida albicans [34],> 125 µM
same,MIC,Trichosporon beigelii [35],125 µM
same,MIC,Candida albicans [36],> 125 µM
same,MIC,Lichtheimia corymbifera [37],> 125 µM
same,MIC,Candida tropicalis [38],> 125 µM
same,MIC,Staphylococcus aureus [39],1.95 µM
same,MIC,Staphylococcus aureus [40],7.81 µM
same,MIC,Klebsiella pneumoniae [41],> 125 µM
same,MIC,Nakaseomyces glabratus [42],> 125 µM
same,MIC,Mycobacterium kansasii [43],2 µM
CC(=O)N[C@@H](Cc1ccccc1)C(=O)Oc1ccc(Br)cc1C(=O)Nc1ccc(C(F)(F)F)cc1,MIC,Escherichia coli [1],250 µM
same,MIC,Mycobacterium kansasii [2],1 µM
same,MIC,[3],7.81 µM
same,logP,[4],5.19
same,MIC,Mycobacterium avium [5],4 µM
same,MIC,Enterococcus sp. [6],15.6 µM
same,MIC,Escherichia coli [7],500 µM
same,Selectivity Index,[8],194.8
same,MIC,Pichia kudriavzevii [9],125 µM
same,MIC,Mycobacterium avium [10],1 µM
same,MIC,Mycobacterium kansasii [11],2 µM
same,MIC,Nakaseomyces glabratus [12],500 µM
same,MIC,Pichia kudriavzevii [13],15.6 µM
same,MIC,Staphylococcus aureus [14],3.9 µM
same,MIC,Mycobacterium kansasii [15],1 µM
same,MIC,Aspergillus fumigatus [16],15.6 µM
same,MIC,Lichtheimia corymbifera [17],7.81 µM
same,MIC,[18],0.25 µM
same,MIC,Candida tropicalis [19],125 µM
same,MIC,Mycobacterium kansasii [20],2 µM
same,MIC,[21],0.5 µM
same,MIC,Mycobacterium avium [22],4 µM
same,MIC,Trichosporon beigelii [23],31.2 µM
same,MIC,[24],62.5 µM
same,IC50,PBMC,48.7 µM
same,MIC,Staphylococcus aureus [25],7.81 µM
same,MIC,Enterococcus sp. [26],125 µM
same,MIC,Mycobacterium kansasii [27],2 µM
same,MIC,Klebsiella pneumoniae [28],> 500 µM
same,MIC,[29],15.6 µM
same,MIC,Mycobacterium kansasii [30],0.5 µM
same,MIC,[31],3.9 µM
same,MIC,[32],1 µM
same,MIC,Aspergillus fumigatus [33],31.2 µM
same,MIC,Candida albicans [34],500 µM
same,MIC,Trichosporon beigelii [35],15.6 µM
same,MIC,Candida albicans [36],31.2 µM
same,MIC,Lichtheimia corymbifera [37],15.6 µM
same,MIC,Candida tropicalis [38],250 µM
same,MIC,Staphylococcus aureus [39],31.2 µM
same,MIC,Staphylococcus aureus [40],125 µM
same,MIC,Klebsiella pneumoniae [41],> 500 µM
same,MIC,Nakaseomyces glabratus [42],125 µM
same,MIC,Mycobacterium kansasii [43],2 µM
